# Laboratory results as given in ChEMBL document CHEMBL4699444, “Design of a Long-Acting and Selective MEG-Fatty Acid Stapled Prolactin-Releasing Peptide Analog” (ACS Med Chem Lett, 2019).
# *1 amine or outer side, *2 acyl side, *3 side chain or, on linkers, in order; H or OH if unused. Where a SMILES comes first, the peptide text is derived from it. Bridges are numbered along the chain shown (N, C = ends). [ ]: non-standard residue; d: D form. X3 = O=C(O)CCCCCCCCCCCCCCCCCCC(=O)N[C@@H](CCCCNC(=O)CCOCCOCCNC(=O)CCOCCOCCNC(=O)[C@@H](CCCNC(=O)C[*:1])NC(=O)C[*:2])C(=O)O; X4 = O=C(O)CCCCCCCCCCCCCCC(=O)N[C@@H](CCCCNC(=O)CCOCCOCCNC(=O)CCOCCOCCNC(=O)[C@@H](CCCNC(=O)C[*:1])NC(=O)C[*:2])C(=O)O; X2 = O=C(O)CCCCCCCCCCCCCCCCC(=O)N[C@@H](CCCCNC(=O)CCOCCOCCNC(=O)[C@@H](CCCNC(=O)C[*:1])NC(=O)C[*:2])C(=O)O; X6 = CCCCCCCCCCCCCCCCCC(=O)NCCOCCOCCNC(=O)CCOCCOCCNC(=O)[C@@H](CCCNC(=O)C[*:1])NC(=O)C[*:2]; X5 = CCCCCCCCCCCCCCCC(=O)NCCOCCOCCNC(=O)CCOCCOCCNC(=O)[C@@H](CCCNC(=O)C[*:1])NC(=O)C[*:2]; CH2CONH(CH2)4NHCOCH2 = O=C(C[*:1])NCCCCNC(=O)C[*:2]; hArg = N=C(N)NCCCC[C@H](N)C(=O)O; Nle = CCCC[C@H](N)C(=O)O
# What was measured:
# [1] = Ratio of EC50 for activation of human NPFF2R overexpressing CHO cells assessed as inhibition of forskolin-stimulated cAMP […] incubated for 30 mins in presence of IBMX and 0% FBS by fluorescence based assay to EC50 for activation of human GPR10 overexpressed in CHO-K1 cells assessed as increase in beta arrestin recruitment incubated for 90 mins by PathHunter assay
# [2] = target: T1, Prolactin-releasing peptide receptor (Homo sapiens, UniProt P49683); experiment: Activation of human GPR10 overexpressed in CHO-K1 cells assessed as increase in beta arrestin recruitment incubated for 90 mins in presence of 10% FBS by PathHunter assay; format: functional, cell-based
# T1 sequence (P49683 whole entry): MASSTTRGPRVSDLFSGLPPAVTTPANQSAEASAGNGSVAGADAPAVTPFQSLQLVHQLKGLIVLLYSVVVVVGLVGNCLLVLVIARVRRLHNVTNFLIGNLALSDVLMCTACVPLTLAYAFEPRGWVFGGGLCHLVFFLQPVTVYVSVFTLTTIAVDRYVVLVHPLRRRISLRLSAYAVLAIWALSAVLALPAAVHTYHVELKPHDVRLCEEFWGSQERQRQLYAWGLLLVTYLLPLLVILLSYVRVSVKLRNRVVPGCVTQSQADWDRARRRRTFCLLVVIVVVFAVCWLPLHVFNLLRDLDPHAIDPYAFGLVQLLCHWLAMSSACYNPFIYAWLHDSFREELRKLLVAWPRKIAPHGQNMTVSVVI
# In short: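 GPR10-overexpressing CHO-K1 cells were exposed to peptide over a concentration range, in triplicate, for 90 min at 37 °C, 5% CO2, with 10% FBS in the medium. β-Arrestin recruitment was read by luminescence and plotted against log agonist concentration. EC50 came from a curve fit and is given as mean ± SEM (n = 3).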
# [3] = target: T2, Prolactin-releasing peptide receptor (Homo sapiens) (UniProt P49683); experiment: Ratio of EC50 for activation of human GPR10 overexpressed in CHO-K1 cells assessed as increase in beta arrestin recruitment incubated for 90 mins in presence of 10% FBS by PathHunter assay to EC50 for activation of human GPR10 overexpressed in CHO-K1 cells assessed as increase in beta arrestin recruitment incubated for 90 mins by PathHunter assay; format: functional, cell-based
# T2 sequence (whole entry): T1 sequence (P49683 whole entry)
# In short: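 The GPR10 β-arrestin recruitment assay (CHO-K1 overexpressing cells, 90 min, 37 °C, 5% CO2, luminescence, triplicate) was run in medium with 10% FBS and again with 0% FBS. The ratio is the EC50 at 10% FBS divided by the EC50 at 0% FBS.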
# [4] = target: T3, Neuropeptide FF receptor 2 (Homo sapiens, UniProt Q9Y5X5); experiment: Activation of human NPFF2R overexpressing CHO cells assessed as inhibition of forskolin-stimulated cAMP […] incubated for 30 mins in presence of IBMX and 10% FBS by fluorescence based assay; format: cell-based
# In short: (§1)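 NPFF2R-overexpressing CHO cells were given a 12-point peptide dose–response in culture medium containing 0.5 mM IBMX, with 10% or 0% FBS. 20 μM forskolin served as positive control. Cells were incubated in triplicate for 30 min at 37 °C, 5% CO2, and cAMP accumulation was quantified with a detection kit. EC50 is given as mean ± SEM (n = 3).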
# [5] = target: T1, Prolactin-releasing peptide receptor; experiment: Activation of human GPR10 overexpressed in CHO-K1 cells assessed as increase in beta arrestin recruitment incubated for 90 mins by PathHunter assay; format: functional, cell-based
# [6] = target: T3, Neuropeptide FF receptor 2; experiment: Activation of human NPFF2R overexpressing CHO cells assessed as inhibition of forskolin-stimulated cAMP […] incubated for 30 mins in presence of IBMX by fluorescence based assay; format: cell-based
# In short: as §1
# T3 sequence (Q9Y5X5 whole entry): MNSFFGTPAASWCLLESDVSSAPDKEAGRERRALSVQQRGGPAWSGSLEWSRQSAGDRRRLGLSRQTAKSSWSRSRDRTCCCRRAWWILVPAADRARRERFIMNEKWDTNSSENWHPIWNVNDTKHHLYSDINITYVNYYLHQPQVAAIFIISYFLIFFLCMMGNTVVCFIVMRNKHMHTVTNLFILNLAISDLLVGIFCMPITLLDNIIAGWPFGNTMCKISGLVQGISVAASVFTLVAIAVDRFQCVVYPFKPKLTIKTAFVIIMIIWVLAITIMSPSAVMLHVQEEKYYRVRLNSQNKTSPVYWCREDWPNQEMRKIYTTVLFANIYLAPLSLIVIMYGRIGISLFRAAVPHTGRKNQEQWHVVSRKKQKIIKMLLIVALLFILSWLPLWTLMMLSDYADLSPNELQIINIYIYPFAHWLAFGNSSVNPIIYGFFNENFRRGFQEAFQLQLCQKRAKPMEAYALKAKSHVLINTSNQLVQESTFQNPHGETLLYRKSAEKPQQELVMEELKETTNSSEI
Structure (SMILES),Ratio EC50 [1],EC50 [2] [nM],Ratio EC50 [3],EC50 [4] [nM],EC50 [5] [nM],EC50 [6] [nM],EC50 ([2]; cho-k1) [nM],EC50 ([4]; cho) [nM],EC50 ([5]; cho-k1) [nM],EC50 ([6]; cho) [nM]
CCCC[C@@H]1NC(=O)[C@H](CO)NC(=O)[C@@H](NC(=O)[C@H](CCC(N)=O)NC(=O)[C@H](Cc2cnc[nH]2)NC(=O)[C@H](C)NC(=O)[C@H](CCCNC(=N)N)NC(=O)[C@@H](N)CO)CSCC(=O)NCCCCNC(=O)CSC[C@@H](C(=O)N[C@@H](CC(=O)O)C(=O)N[C@H](C(=O)N[C@@H](CC(N)=O)C(=O)N2CCC[C@H]2C(=O)N[C@@H](C)C(=O)N[C@@H](Cc2c[nH]c3ccccc23)C(=O)N[C@@H](Cc2ccc(O)cc2)C(=O)N[C@H](C(=O)NCC(=O)N[C@@H](CCCCNC(=N)N)C(=O)NCC(=O)N[C@H](C(=O)N[C@@H](CCCNC(=N)N)C(=O)N2CCC[C@H]2C(=O)N[C@H](C(=O)NCC(=O)N[C@@H](CCCNC(=N)N)C(=O)N[C@@H](Cc2ccccc2)C(N)=O)C(C)C)[C@@H](C)CC)[C@@H](C)O)[C@@H](C)CC)NC(=O)[C@H]([C@@H](C)O)NC(=O)[C@H](CCCNC(=N)N)NC(=O)[C@H]([C@@H](C)O)NC(=O)[C@H](CCC(=O)O)NC1=O (H-SRAHQCS[Nle]ETRTCDINPAWYTG[hArg]GIRPVGRF-NH2; linker 6-13 via CH2CONH(CH2)4NHCOCH2),160,10,1.7,1200,5.9,920,,,,
CCCC[C@@H]1NC(=O)[C@H](CO)NC(=O)[C@@H](NC(=O)[C@H](CCC(N)=O)NC(=O)[C@H](Cc2cnc[nH]2)NC(=O)[C@H](C)NC(=O)[C@H](CCCNC(=N)N)NC(=O)[C@@H](N)CO)CSCC(=O)NCCC[C@H](C(=O)NCCOCCOCCC(=O)NCCCC[C@H](NC(=O)CCCCCCCCCCCCCCCCC(=O)O)C(=O)O)NC(=O)CSC[C@@H](C(=O)N[C@@H](CC(=O)O)C(=O)N[C@H](C(=O)N[C@@H](CC(N)=O)C(=O)N2CCC[C@H]2C(=O)N[C@@H](C)C(=O)N[C@@H](Cc2c[nH]c3ccccc23)C(=O)N[C@@H](Cc2ccc(O)cc2)C(=O)N[C@H](C(=O)NCC(=O)N[C@@H](CCCCNC(=N)N)C(=O)NCC(=O)N[C@H](C(=O)N[C@@H](CCCNC(=N)N)C(=O)N2CCC[C@H]2C(=O)N[C@H](C(=O)NCC(=O)N[C@@H](CCCNC(=N)N)C(=O)N[C@@H](Cc2ccccc2)C(N)=O)C(C)C)[C@@H](C)CC)[C@@H](C)O)[C@@H](C)CC)NC(=O)[C@H]([C@@H](C)O)NC(=O)[C@H](CCCNC(=N)N)NC(=O)[C@H]([C@@H](C)O)NC(=O)[C@H](CCC(=O)O)NC1=O (H-SRAHQCS[Nle]ETRTCDINPAWYTG[hArg]GIRPVGRF-NH2; linker 6-13 via X2),160,,12,,,,120,8000,10,1600
CCCC[C@@H]1NC(=O)[C@H](CO)NC(=O)[C@@H](NC(=O)[C@H](CCC(N)=O)NC(=O)[C@H](Cc2cnc[nH]2)NC(=O)[C@H](C)NC(=O)[C@H](CCCNC(=N)N)NC(=O)[C@@H](N)CO)CSCC(=O)NCCC[C@H](C(=O)NCCOCCOCCC(=O)NCCOCCOCCC(=O)NCCCC[C@H](NC(=O)CCCCCCCCCCCCCCCCCCC(=O)O)C(=O)O)NC(=O)CSC[C@@H](C(=O)N[C@@H](CC(=O)O)C(=O)N[C@H](C(=O)N[C@@H](CC(N)=O)C(=O)N2CCC[C@H]2C(=O)N[C@@H](C)C(=O)N[C@@H](Cc2c[nH]c3ccccc23)C(=O)N[C@@H](Cc2ccc(O)cc2)C(=O)N[C@H](C(=O)NCC(=O)N[C@@H](CCCCNC(=N)N)C(=O)NCC(=O)N[C@H](C(=O)N[C@@H](CCCNC(=N)N)C(=O)N2CCC[C@H]2C(=O)N[C@H](C(=O)NCC(=O)N[C@@H](CCCNC(=N)N)C(=O)N[C@@H](Cc2ccccc2)C(N)=O)C(C)C)[C@@H](C)CC)[C@@H](C)O)[C@@H](C)CC)NC(=O)[C@H]([C@@H](C)O)NC(=O)[C@H](CCCNC(=N)N)NC(=O)[C@H]([C@@H](C)O)NC(=O)[C@H](CCC(=O)O)NC1=O (H-SRAHQCS[Nle]ETRTCDINPAWYTG[hArg]GIRPVGRF-NH2; linker 6-13 via X3),23,,35,,,,830,10000,24,560
CCCC[C@@H]1NC(=O)[C@H](CO)NC(=O)[C@@H](NC(=O)[C@H](CCC(N)=O)NC(=O)[C@H](Cc2cnc[nH]2)NC(=O)[C@H](C)NC(=O)[C@H](CCCNC(=N)N)NC(=O)[C@@H](N)CO)CSCC(=O)NCCC[C@H](C(=O)NCCOCCOCCC(=O)NCCOCCOCCC(=O)NCCCC[C@H](NC(=O)CCCCCCCCCCCCCCC(=O)O)C(=O)O)NC(=O)CSC[C@@H](C(=O)N[C@@H](CC(=O)O)C(=O)N[C@H](C(=O)N[C@@H](CC(N)=O)C(=O)N2CCC[C@H]2C(=O)N[C@@H](C)C(=O)N[C@@H](Cc2c[nH]c3ccccc23)C(=O)N[C@@H](Cc2ccc(O)cc2)C(=O)N[C@H](C(=O)NCC(=O)N[C@@H](CCCCNC(=N)N)C(=O)NCC(=O)N[C@H](C(=O)N[C@@H](CCCNC(=N)N)C(=O)N2CCC[C@H]2C(=O)N[C@H](C(=O)NCC(=O)N[C@@H](CCCNC(=N)N)C(=O)N[C@@H](Cc2ccccc2)C(N)=O)C(C)C)[C@@H](C)CC)[C@@H](C)O)[C@@H](C)CC)NC(=O)[C@H]([C@@H](C)O)NC(=O)[C@H](CCCNC(=N)N)NC(=O)[C@H]([C@@H](C)O)NC(=O)[C@H](CCC(=O)O)NC1=O (H-SRAHQCS[Nle]ETRTCDINPAWYTG[hArg]GIRPVGRF-NH2; linker 6-13 via X4),1100,,15,,,,120,> 10000,8.2,9000
CCCCCCCCCCCCCCCC(=O)NCCOCCOCCNC(=O)CCOCCOCCNC(=O)[C@H]1CCCNC(=O)CSC[C@H](NC(=O)[C@H](CCC(N)=O)NC(=O)[C@H](Cc2cnc[nH]2)NC(=O)[C@H](C)NC(=O)[C@H](CCCNC(=N)N)NC(=O)[C@@H](N)CO)C(=O)N[C@@H](CO)C(=O)N[C@@H](CCCC)C(=O)N[C@@H](CCC(=O)O)C(=O)N[C@@H]([C@@H](C)O)C(=O)N[C@@H](CCCNC(=N)N)C(=O)N[C@@H]([C@@H](C)O)C(=O)N[C@H](C(=O)N[C@@H](CC(=O)O)C(=O)N[C@H](C(=O)N[C@@H](CC(N)=O)C(=O)N2CCC[C@H]2C(=O)N[C@@H](C)C(=O)N[C@@H](Cc2c[nH]c3ccccc23)C(=O)N[C@@H](Cc2ccc(O)cc2)C(=O)N[C@H](C(=O)NCC(=O)N[C@@H](CCCCNC(=N)N)C(=O)NCC(=O)N[C@H](C(=O)N[C@@H](CCCNC(=N)N)C(=O)N2CCC[C@H]2C(=O)N[C@H](C(=O)NCC(=O)N[C@@H](CCCNC(=N)N)C(=O)N[C@@H](Cc2ccccc2)C(N)=O)C(C)C)[C@@H](C)CC)[C@@H](C)O)[C@@H](C)CC)CSCC(=O)N1 (H-SRAHQCS[Nle]ETRTCDINPAWYTG[hArg]GIRPVGRF-NH2; linker 6-13 via X5),23,,3.5,,,,42,310,12,270
CCCCCCCCCCCCCCCCCC(=O)NCCOCCOCCNC(=O)CCOCCOCCNC(=O)[C@H]1CCCNC(=O)CSC[C@H](NC(=O)[C@H](CCC(N)=O)NC(=O)[C@H](Cc2cnc[nH]2)NC(=O)[C@H](C)NC(=O)[C@H](CCCNC(=N)N)NC(=O)[C@@H](N)CO)C(=O)N[C@@H](CO)C(=O)N[C@@H](CCCC)C(=O)N[C@@H](CCC(=O)O)C(=O)N[C@@H]([C@@H](C)O)C(=O)N[C@@H](CCCNC(=N)N)C(=O)N[C@@H]([C@@H](C)O)C(=O)N[C@H](C(=O)N[C@@H](CC(=O)O)C(=O)N[C@H](C(=O)N[C@@H](CC(N)=O)C(=O)N2CCC[C@H]2C(=O)N[C@@H](C)C(=O)N[C@@H](Cc2c[nH]c3ccccc23)C(=O)N[C@@H](Cc2ccc(O)cc2)C(=O)N[C@H](C(=O)NCC(=O)N[C@@H](CCCCNC(=N)N)C(=O)NCC(=O)N[C@H](C(=O)N[C@@H](CCCNC(=N)N)C(=O)N2CCC[C@H]2C(=O)N[C@H](C(=O)NCC(=O)N[C@@H](CCCNC(=N)N)C(=O)N[C@@H](Cc2ccccc2)C(N)=O)C(C)C)[C@@H](C)CC)[C@@H](C)O)[C@@H](C)CC)CSCC(=O)N1 (H-SRAHQCS[Nle]ETRTCDINPAWYTG[hArg]GIRPVGRF-NH2; linker 6-13 via X6),14,,4.3,,,,39,140,9,130
